Results reported in ChEMBL document CHEMBL1649316, “Using population pharmacokinetics to determine gentamicin dosing during extended daily diafiltration in critically ill patients with acute kidney injury” (Antimicrob Agents Chemother, 2010).

Assays:
Type in all cases: ADME, organism-based
Homo sapiens [1] = assay: Cmax in critically ill patient with acute kidney injury at 5 mg/kg, iv administered as 1 hr infusion; design: dose 5 mg/kg, route intravenous; conditions: in vivo
How it was run: (§1)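 Monte Carlo simulation in NONMEM from the final covariate population model. 1,000 simulated subjects per regimen, modelled on a person (70 kg, BMI 23.6 kg/m²). Weight-based doses were given at EDD-f start or 30 min, 1 h, 2 h or 4 h before a 10-h EDD-f session, every 24 h or every 48 h. Targets were Cmax and AUC0-24, assuming an MIC of 1 mg/liter.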

Homo sapiens [2] = assay: AUC (0 to 24 hrs) in critically ill patient with acute kidney injury at 5 mg/kg, iv administered as 1 hr infusion; design: dose 5 mg/kg, route intravenous; conditions: in vivo; how it was run: as §1
Homo sapiens [3] = assay: AUC (0 to 24 hrs) in critically ill patient with acute kidney injury at 5 mg/kg, iv administered every 24 hrs; design: time < 24 hr, dose 5 mg/kg, route intravenous; conditions: in vivo; how it was run: as §1
Homo sapiens [4] = assay: Clearance iv dosed in critically ill patient with acute kidney injury; conditions: in vivo
How it was run: (§2)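 Patients were 14 critically ill adults with AKI on EDD-f, 28 doses in total. Gentamicin was given as a 30-min central venous infusion. Arterial plasma was sampled predose and at 15, 30, 60, 120, 180, 300, 480 and 600 min, plus samples between EDD-f sessions. Plasma levels were measured by Synchron LX assay (LOD 0.3 mg/liter). A two-compartment NONMEM model (FOCE with interaction) was fitted with EDD-f as a covariate.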

Homo sapiens [5] = assay: Cmax in critically ill patient with acute kidney injury at 5 mg/kg, iv administered every 24 hrs; design: dose 5 mg/kg, route intravenous; conditions: in vivo; how it was run: as §1
Homo sapiens [6] = assay: Half life in iv dosed critically ill patient with acute kidney injury; conditions: in vivo; how it was run: as §2
Homo sapiens [7] = assay: Half life in iv dosed critically ill patient with acute kidney injury during extended daily diafiltration; conditions: in vivo; how it was run: as §2
Homo sapiens [8] = assay: AUC (0 to 24 hrs) in critically ill patient with acute kidney injury at 4 mg/kg, iv administered as 30 mins infusion; design: time < 24 hr, dose 4 mg/kg, route intravenous; conditions: in vivo; how it was run: as §1
Homo sapiens [9] = assay: Cmax in critically ill patient with acute kidney injury at 4 mg/kg, iv administered as 30 mins infusion; design: dose 4 mg/kg, route intravenous; conditions: in vivo, 0.5 h; how it was run: as §1
Homo sapiens [10] = assay: Clearance in iv dosed critically ill patient with acute kidney injury during extended daily diafiltration; conditions: in vivo; how it was run: as §2
Homo sapiens [11] = assay: AUC (0 to 24 hrs) in critically ill patient with acute kidney injury at 6 mg/kg, iv administered every 48 hrs; design: time < 24 hr, dose 6 mg/kg, route intravenous; conditions: in vivo; how it was run: as §1
Homo sapiens [12] = assay: Cmax in critically ill patient with acute kidney injury at 6 mg/kg, iv administered every 48 hrs; design: dose 6 mg/kg, route intravenous; conditions: in vivo; how it was run: as §1

## GENTAMICIN
Homo sapiens [1]
  Cmax: > 10000 ng/mL
Homo sapiens [2]
  Cmax: > 10000 ng/mL
Homo sapiens [3]
  AUC: 135700 ng·h/mL
Homo sapiens [4]
  CL: 0.23 L/h
Homo sapiens [5]
  Cmax: > 10000 ng/mL
Homo sapiens [6]
  t1/2: 153.4 h
Homo sapiens [7]
  t1/2: 13.8 h
Homo sapiens [8]
  AUC: 70000 ng·h/mL
Homo sapiens [9]
  AUC: 70000 ng·h/mL
Homo sapiens [10]
  CL: 2.54 L/h
Homo sapiens [11]
  AUC: 88700 ng·h/mL
Homo sapiens [12]
  Cmax: > 10000 ng/mL
